Data from ChEMBL document CHEMBL1127409 (J Med Chem, 1994).

Experiments:
Glutamate NMDA receptor [1] = assay: Affinity for the glycine binding site of NMDA receptor by inhibition of [3H]5,7-dichlorokynurenic acid ([3H]DCKA) binding to rat brain synaptic membrane
[2] = tested on: Glutamate NMDA receptor (Mus musculus); assay: In vivo inhibition of NMDA-induced seizures
[3] = The compound was tested for its affinity for the glutamic acid binding site of the non-NMDA receptor by using [3H]AMPA as radioligand; set-up: species or system Rattus norvegicus
Summary of the method: (§1)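 Selectivity radioligand binding, run like the [3H]DCKA assay on rat brain synaptic membranes. [3H]CGP-39653 labels the NMDA glutamic acid site; [3H]AMPA and [3H]kainic acid label non-NMDA receptors.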

Glutamate NMDA receptor [4] = assay: The compound was tested for its functional antagonism of the NMDA receptor by using [3H]-MK-801 as radioligand
[5] = The compound was tested for its affinity for the glutamic acid binding site of the non-NMDA receptor by using [3H]-kainic acid as radioligand; set-up: species or system Rattus norvegicus; summary of the method: as §1
Glutamate NMDA receptor [6] = assay: The compound was tested for its affinity for the glutamic acid binding site of the NMDA receptor by using [3H]CGP-39653 as radioligand; type: protein-complex assay; summary of the method: as §1

Row | Ki (Glutamate NMDA receptor [1]) | SMILES | further results
1 | 0.0099 µM | O=C(O)CC1CCc2cc(Br)cc3[nH]c(=O)c(=O)n1c23 (stereo not drawn) | ED50 [2]: 64 mg/kg; IC50 [3]: 4.6 µM; IC50 (Glutamate NMDA receptor [4]): 4.1 µM; IC50 [5]: > 30 µM; IC50 (Glutamate NMDA receptor [6]): > 30 µM
2 | 0.0096 µM | O=C(O)C[C@H]1CCc2cc(Br)cc3[nH]c(=O)c(=O)n1c23 | –
3 | 0.083 µM | O=C(O)C1Cc2cc(Br)cc3[nH]c(=O)c(=O)n1c23 (stereo not drawn) | –
4 | 0.0023 µM | O=C(O)C[C@@H]1CCc2cc(Br)cc3[nH]c(=O)c(=O)n1c23 | ED50 [2]: 26 mg/kg
5 | 0.03 µM | O=C(O)C1CCc2cc(Br)cc3[nH]c(=O)c(=O)n1c23 (stereo not drawn) | –
6 | 0.0073 µM | O=C(O)CC1Cc2cc(Br)cc3[nH]c(=O)c(=O)n1c23 (stereo not drawn) | –
7 | 0.038 µM | O=C(O)CCC1CCc2cc(Br)cc3[nH]c(=O)c(=O)n1c23 (stereo not drawn) | –

Continued, molecule first:

Row | SMILES | Ki (Glutamate NMDA receptor [1]) | further results
8 | O=C(C[C@H]1CCc2cc(Br)cc3[nH]c(=O)c(=O)n1c23)Nc1ccccc1 | 0.082 µM | –
9 | O=C(Nc1ccccc1)C1Cc2cc(Br)cc3[nH]c(=O)c(=O)n1c23 (stereo not drawn) | 0.93 µM | –
10 | O=C(NCC1Cc2cc(Br)cc3[nH]c(=O)c(=O)n1c23)Nc1ccccc1 (stereo not drawn) | 0.43 µM | –
11 | O=C(CCC1CCc2cc(Br)cc3[nH]c(=O)c(=O)n1c23)Nc1ccccc1 (stereo not drawn) | 0.32 µM | –
12 | O=C(Nc1ccccc1)N[C@H]1C[C@H](C(=O)O)Nc2cc(Cl)cc(Cl)c21 | 0.002 µM | –
13 | O=C(O)c1cc(O)c2c(Cl)cc(Cl)cc2n1 | 0.04 µM | –
14 | O=C(CC1CCc2cc(Br)cc3[nH]c(=O)c(=O)n1c23)Nc1ccccc1 (stereo not drawn) | 0.0026 µM | IC50 [3]: 4.6 µM; IC50 (Glutamate NMDA receptor [4]): 1.7 µM; IC50 [5]: > 25 µM; IC50 (Glutamate NMDA receptor [6]): > 25 µM
15 | O=C(C[C@@H]1CCc2cc(Br)cc3[nH]c(=O)c(=O)n1c23)Nc1ccccc1 | 0.00096 µM | –
16 | O=C(CC1Cc2cc(Br)cc3[nH]c(=O)c(=O)n1c23)Nc1ccccc1 (stereo not drawn) | 0.17 µM | –
17 | O=C(NCC1CCc2cc(Br)cc3[nH]c(=O)c(=O)n1c23)c1ccccc1 (stereo not drawn) | 0.19 µM | –
18 | O=C(NCC1CCc2cc(Br)cc3[nH]c(=O)c(=O)n1c23)Nc1ccccc1 (stereo not drawn) | 0.48 µM | –
19 | O=C(Nc1ccccc1)C1CCc2cc(Br)cc3[nH]c(=O)c(=O)n1c23 (stereo not drawn) | 2.1 µM | –
20 | Oc1nc2cc(Cl)c(Cl)cc2nc1O [2,3-DIHYDROXY-6,7-DICHLOROQUINOXALINE] | 0.16 µM | –
21 | O=C(NCC1Cc2cc(Br)cc3[nH]c(=O)c(=O)n1c23)c1ccccc1 (stereo not drawn) | > 2 µM | –
22 | O=c1[nH]c2cc(Br)cc3c2n(c1=O)CC3 | > 3 µM | –
23 | O=c1[nH]c2cc(Br)cc3c2n(c1=O)CCC3 | 0.71 µM | –
